Activity calls are given as the source filed them. The calls are words filed in the database; no cut-off is given here.
Legend:
Danio rerio [1] = assay: In vivo agonist activity at human GFP-tagged PPARalpha in transgenic zebrafish assessed as increase in GFP expression in brain at 0.7 uM measured after 14 hrs by microscopy
Danio rerio [2] = assay: In vivo agonist activity at human GFP-tagged PPARalpha in transgenic zebrafish assessed as increase in GFP expression in yolk sac at 1.5 uM measured after 14 hrs by microscopy
Danio rerio [3] = assay: In vivo agonist activity at human GFP-tagged PPARalpha in transgenic zebrafish assessed as increase in GFP expression in muscle at 1.5 uM measured after 14 hrs by microscopy
Danio rerio [4] = assay: In vivo agonist activity at human GFP-tagged PPARalpha in transgenic zebrafish assessed as increase in GFP expression in heart at 0.5 uM measured after 14 hrs by microscopy
[5] = Apparent oral clearance in C57BL/6 mouse at 40 mg/kg, ip […] by LC-MS/MS analysis; assay type: ADME, organism-based; conditions: in vivo
[6] = molecular target: T1, Peroxisome proliferator-activated receptor gamma (Mus musculus) (UniProt P37238); assay: Agonist activity at human PPARgamma in mouse 3T3-L1 cells assessed as induction of Glut4 mRNA expression at 25 uM incubated for 11 days by quantitative real-time PCR analysis; conditions: filed as agonist, time 11.0 day
T1 sequence (whole entry): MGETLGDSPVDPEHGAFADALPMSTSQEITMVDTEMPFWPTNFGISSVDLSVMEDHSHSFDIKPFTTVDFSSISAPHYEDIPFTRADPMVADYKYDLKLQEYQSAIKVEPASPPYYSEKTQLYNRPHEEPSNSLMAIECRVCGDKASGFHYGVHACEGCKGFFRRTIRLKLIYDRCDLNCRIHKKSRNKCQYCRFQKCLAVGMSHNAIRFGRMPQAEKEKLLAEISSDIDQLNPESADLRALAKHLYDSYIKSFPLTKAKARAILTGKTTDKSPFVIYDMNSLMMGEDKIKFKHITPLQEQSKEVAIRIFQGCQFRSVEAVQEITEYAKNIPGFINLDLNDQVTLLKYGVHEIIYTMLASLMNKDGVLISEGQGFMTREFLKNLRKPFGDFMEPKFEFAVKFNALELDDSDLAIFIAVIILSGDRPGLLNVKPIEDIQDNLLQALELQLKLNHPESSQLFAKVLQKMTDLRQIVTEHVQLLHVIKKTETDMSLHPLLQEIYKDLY

[7] = Elimination rate constant in C57BL/6 mouse at 40 mg/kg, ip measured upto 24 hrs by LC-MS/MS analysis; assay type: ADME, organism-based; conditions: in vivo
Outline: (§1)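 Single IP dose in 5% DMSO/5% Tween-80/90% saline to WT male C57Bl/6 mice, 7–10 months old; n = 4 per time point. Saphenous sampling at 0.08–0.5 h, then terminal trunk blood at 1–6 h. Plasma extracted with methanol plus internal standard and analyzed by LC-MS/MS; mean ± SEM.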

Danio rerio [8] = assay: In vivo agonist activity at human GFP-tagged PPARalpha in transgenic zebrafish assessed as increase in GFP expression in muscle at 0.5 uM measured after 14 hrs by microscopy
[9] = AUC (0 to infinity) in C57BL/6 mouse at 100 mg/kg, po […] by LC-MS/MS analysis; assay type: ADME, organism-based; design: dose 100 mg/kg, route po; conditions: in vivo
Danio rerio [10] = assay: In vivo agonist activity at human GFP-tagged PPARalpha in transgenic zebrafish assessed as increase in GFP expression in yolk sac at 0.5 uM measured after 14 hrs by microscopy
[11] = Cmax in C57BL/6 mouse at 40 mg/kg, ip measured upto 24 hrs by LC-MS/MS analysis; assay type: ADME, organism-based; design: dose 40 mg/kg, time < 24 hrs, route ip; conditions: in vivo
Outline: as §1

[12] = molecular target: T1, Peroxisome proliferator-activated receptor gamma (Mus musculus); assay: Agonist activity at human PPARgamma in mouse 3T3-L1 cells assessed as induction of Adipoq-mRNA expression at 25 uM incubated for 11 days by quantitative real-time PCR analysis; conditions: filed as agonist, time 11.0 day
[13] = Cmax in C57BL/6 mouse at 100 mg/kg, po measured upto 24 hrs by LC-MS/MS analysis; assay type: ADME, organism-based; design: time < 24 hrs, dose 100 mg/kg, route po; conditions: in vivo
Outline: (§2)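 Single oral dose given in peanut butter pellets to WT male C57Bl/6 mice acclimated 7 days to drug-free pellets; n = 4 per time point. Saphenous blood at 0.25–2 h, terminal collection at 4–38 h. Plasma extracted with methanol containing internal standard, LC-MS/MS with negative-ion ESI MRM. Parameters reported as mean ± SEM; Frel is oral vs IP.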

[14] = Terminal half life in C57BL/6 mouse at 100 mg/kg, po measured upto 24 hrs by LC-MS/MS analysis; assay type: ADME, organism-based; conditions: in vivo, read-out: beta t1/2 (converted)
Outline: as §2

Danio rerio [15] = assay: In vivo agonist activity at human GFP-tagged PPARalpha in transgenic zebrafish assessed as increase in GFP expression in brain at 0.5 uM measured after 14 hrs by microscopy
[16] = Tmax in C57BL/6 mouse at 40 mg/kg, ip […] by LC-MS/MS analysis; assay type: ADME, organism-based; conditions: in vivo
[17] = Tmax in C57BL/6 mouse at 100 mg/kg, po measured upto 24 hrs by LC-MS/MS analysis; conditions: in vivo
[18] = molecular target: T2, Peroxisome proliferator-activated receptor alpha (Mus musculus) (UniProt P23204); assay: Agonist activity at human PPARalpha in mouse hepatocytes assessed as induction of cd36 mRNA expression at 50 uM incubated for 16 hrs by quantitative real-time PCR analysis; assay type: cell-based; conditions: Hepatocyte, filed as agonist
T2 sequence (whole entry): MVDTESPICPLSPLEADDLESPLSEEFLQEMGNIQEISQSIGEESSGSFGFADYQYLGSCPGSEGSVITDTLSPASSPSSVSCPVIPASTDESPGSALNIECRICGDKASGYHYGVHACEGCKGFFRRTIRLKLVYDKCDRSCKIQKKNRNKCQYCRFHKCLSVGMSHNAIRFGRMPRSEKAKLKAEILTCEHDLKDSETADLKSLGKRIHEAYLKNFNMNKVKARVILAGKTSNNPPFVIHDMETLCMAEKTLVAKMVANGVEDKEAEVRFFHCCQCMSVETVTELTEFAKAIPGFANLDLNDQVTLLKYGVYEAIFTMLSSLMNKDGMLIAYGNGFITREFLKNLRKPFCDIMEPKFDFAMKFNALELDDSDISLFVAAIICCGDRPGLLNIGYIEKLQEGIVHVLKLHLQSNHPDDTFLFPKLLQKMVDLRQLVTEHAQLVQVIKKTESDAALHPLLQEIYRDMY
Outline: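 Collagenase-perfused mouse primary hepatocytes from WT mice, plated 2 h in attachment medium, overnight in M199 with 5% charcoal-stripped FBS and 1 nM insulin. Treated next day in serum-free M199 with 50 μM compound for 16 h. RNA qPCR (SYBR Green), comparative Ct method.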

[19] = Terminal half life in C57BL/6 mouse at 40 mg/kg, ip […] by LC-MS/MS analysis; assay type: ADME, organism-based; conditions: in vivo, read-out: beta t1/2 (converted)

With `CCCCCC/C=C\CCCCCCCc1cccc(OC(C)(C)C(=O)O)c1` the Activity (Danio rerio [1]) was “Active”.
With `CCCCCCCCCCCCCCCc1cccc(OC(C)=O)c1C(=O)O` the Activity (Danio rerio [2]) was “Active” and the Activity (Danio rerio [3]) was “Active”.
For `CCCCCCCCCCCCCCCc1cccc(OC(C)(C)C(=O)O)c1`, the Activity (Danio rerio [4]) was “Active”, the CL/F [5] was 0.89 mL/min/kg and the Activity [6] was “Active”. The k el at 24 h [7] was 4.83e-05 s⁻¹, the Activity (Danio rerio [8]) was “Active” and the AUC(0-inf) [9] was 717 µg·h/mL. The Activity (Danio rerio [10]) was “Active”, the Cmax [11] was 102 µg/mL and the Activity [12] was “Active”. The Cmax [13] was 76 µg/mL, the half-life [14] was 2.3 h and the Activity (Danio rerio [15]) was “Active”. The Tmax [16] was 0.5 h, the Tmax [17] was 4 h and the Activity [18] was “Active”. For the same compound, the half-life [19] was 4 h.

Source: ChEMBL document CHEMBL5154715, “Phenolic Lipids Derived from Cashew Nut Shell Liquid to Treat Metabolic Diseases” (J Med Chem, 2022)
